# Data published in ChEMBL document CHEMBL1177640 (Bioorg Med Chem, 2010).
# pIC50: −log10 of the molar value. Activity calls are given as the source filed them. No cut-off for these calls is given here.
# Experiments:
# [1] = target: T1, Zinc finger protein GLI1 (Homo sapiens) (UniProt P08151); test: Inhibition of human Gli1-mediated transcriptional activity in human Rh30 cells at 10 to 20 uM after 24 hrs by luciferase reporter gene assay; format: cell-based
# T1 sequence (whole entry): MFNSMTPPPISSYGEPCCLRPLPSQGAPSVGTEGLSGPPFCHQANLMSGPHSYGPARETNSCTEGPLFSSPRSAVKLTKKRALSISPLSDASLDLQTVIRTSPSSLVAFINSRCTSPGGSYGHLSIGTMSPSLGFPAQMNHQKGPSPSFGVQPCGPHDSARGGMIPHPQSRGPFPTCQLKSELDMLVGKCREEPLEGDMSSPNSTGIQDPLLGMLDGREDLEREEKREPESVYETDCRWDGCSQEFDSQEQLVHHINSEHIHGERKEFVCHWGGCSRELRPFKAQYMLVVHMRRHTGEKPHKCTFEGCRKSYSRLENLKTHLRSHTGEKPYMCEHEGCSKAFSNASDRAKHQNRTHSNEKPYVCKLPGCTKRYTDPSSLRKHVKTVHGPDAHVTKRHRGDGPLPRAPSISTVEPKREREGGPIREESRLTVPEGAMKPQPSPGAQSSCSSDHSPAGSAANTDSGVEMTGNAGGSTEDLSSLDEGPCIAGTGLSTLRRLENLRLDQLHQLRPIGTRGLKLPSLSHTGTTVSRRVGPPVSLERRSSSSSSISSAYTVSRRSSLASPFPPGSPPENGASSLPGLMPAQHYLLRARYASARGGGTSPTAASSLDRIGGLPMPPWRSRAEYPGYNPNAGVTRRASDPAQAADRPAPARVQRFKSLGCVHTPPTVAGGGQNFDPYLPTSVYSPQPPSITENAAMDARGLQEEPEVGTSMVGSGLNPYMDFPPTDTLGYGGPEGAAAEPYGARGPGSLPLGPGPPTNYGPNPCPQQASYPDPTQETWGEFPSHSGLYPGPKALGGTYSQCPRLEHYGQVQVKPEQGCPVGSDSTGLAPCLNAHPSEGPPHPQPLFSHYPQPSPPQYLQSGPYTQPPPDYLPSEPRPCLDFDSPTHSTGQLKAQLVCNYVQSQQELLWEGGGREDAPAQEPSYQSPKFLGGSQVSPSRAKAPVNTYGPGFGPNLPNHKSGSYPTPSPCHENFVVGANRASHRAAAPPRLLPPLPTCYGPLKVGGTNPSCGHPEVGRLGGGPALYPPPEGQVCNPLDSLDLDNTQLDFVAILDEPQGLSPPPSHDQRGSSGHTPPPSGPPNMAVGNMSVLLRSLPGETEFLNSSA
# Summary of the method: (§1)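 Rh30 cells without Gli1 transfection, transfected overnight with GliLuc-BS (500 ng/mL) and pRL-CMV (2.5 ng/mL), then replated in 96-well plates. Compound given in RPMI-1640/10% FBS for 24 h at 37 °C. Firefly luminescence divided by Renilla and normalized to DMSO-treated cells (0% inhibition), triplicates.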
# [2] = Permeability in buffer of pH 7.4 by PAMPA; format: ADME; conditions: for Papp: read-out: permeability
# Summary of the method: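 Double-Sink PAMPA: DMSO stock diluted 200-fold into system solution buffer pH 7.4 in the donor plate, with acceptor sink buffer pH 7.4. Incubated 0.5 h at room temperature with stirring. Donor and acceptor concentrations measured by UV (230–500 nm), triplicates.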
# SJRH30 [3] = test: Inhibition of cyclinD1 expression in human Rh30 cells at 10 to 40 uM after 24 hrs by RT-PCR analysis; format: functional, cell-based
# Summary of the method: (§2)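 Rh30 cells in 6-well plates treated with compound or DMSO for 24 h. Total RNA (250 ng) reverse-transcribed after DNase removal, then SYBR Green real-time PCR with primers at 200 nM. Target mRNA normalized to GAPDH and to the DMSO control by the 2^-ΔΔCt method. Duplicate data.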
# SJRH30 [4] = test: Inhibition of Ptch1 expression in human Rh30 cells at 10 to 40 uM after 24 hrs by RT-PCR analysis; format: functional, cell-based; summary of the method: as §2
# [5] = target: Transcription factor Jun (Homo sapiens) (UniProt P05412); test: Inhibition of transcriptional activity of AP1 transfected in mouse C3H10T1/2 cells at 20 uM after 24 hrs by luciferase reporter gene assay; format: cell-based; conditions: C3H 10T1/2
# Summary of the method: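 AP-1 reporter tested in C3H10T1/2 cells under the same conditions as the Gli1/Gli-Luc assay: 24 h compound exposure and dual-luciferase read-out normalized to DMSO.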
# SJRH30 [6] = test: Inhibition of Bcl2 expression in human Rh30 cells at 10 to 40 uM after 24 hrs by RT-PCR analysis; format: functional, cell-based; summary of the method: as §2
# C3H 10T1/2 [7] = test: Inhibition of Hh signal-induced alkaline phosphatase activity in mouse C3H10T1/2 cells at 10 uM after 4 days; format: functional, cell-based
# SJRH30 [8] = test: Cytotoxicity against human Rh30 cells at 5 to 20 uM after 72 hrs by Alamar blue assay; format: functional, cell-based
# Summary of the method: (§3)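 Cells seeded 24 h ahead in 384-well plates at 1.0×10^3 (BJ) or 1.6×10^3 (Rh30) per well. Compound diluted from DMSO stock into medium and added in triplicate, then incubated 68 h at 37 °C. Alamar Blue added for a further 4 h, with fluorescence read at ex 510/em 590 nm. Viability normalized to DMSO (100%) and no-cell (0%) wells.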
# BJ = test: Cytotoxicity against human BJ cells at 5 to 20 uM after 72 hrs by Alamar blue assay; format: cell-based; summary of the method: as §3
# [9] = Half life in CD-1 mouse liver microsomes; format: ADME, Microsome
# Summary of the method: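 CD-1 female mouse liver microsomes at 0.6329 mg/mL protein in 0.1 M potassium phosphate pH 7.4 with EDTA. Compound at 1 µM, reaction started with NADPH regenerating system at 37 °C and sampled at 0, 0.5, 1 and 2 h in triplicate. Quenched with cold acetonitrile containing ketoconazole internal standard and analysed by UPLC-MS SIR. ke taken from log-linear regression, t1/2 = ln2/ke.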
# [10] = Inhibition of HDAC up to 40 uM
# C3H 10T1/2 [11] = test: Inhibition of Hh signal-induced alkaline phosphatase activity in mouse C3H10T1/2 cells after 4 days; format: functional, cell-based; conditions: C3H 10T1/2, 96 h
# [12] = target: T1, Zinc finger protein GLI1 (Homo sapiens); test: Inhibition of human Gli1-mediated transcriptional activity in human Rh30 cells up to 40 uM after 24 hrs by luciferase reporter gene assay; format: cell-based; summary of the method: as §1
# Caco-2 [13] = test: Efflux ratio of permeability from basolateral to apical side over apical to basolateral side in human Caco-2 cells at pH 7.4; conditions: caco-2, pH 7.4
# Caco-2 [14] = test: Apparent permeability from basolateral to apical side of human Caco-2 cells at pH 7.4; format: ADME, cell-based; conditions: caco-2, pH 7.4
# Summary of the method: (§4)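 Caco-2 cells grown 7 days on Transwell inserts in MEM with 10% FBS. Monolayers washed with HBSS/HEPES (10 mM, pH 7.4), then compound at 50 µM added to the apical or basolateral side and incubated 2 h at 37 °C. Receiver fractions quantified by UPLC/MS, triplicates. Papp = dQ/dt […].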
# [15] = target: T1, Zinc finger protein GLI1 (Homo sapiens); test: Inhibition of human Gli1 expressed in mouse C3H10T1/2 cells assessed as inhibition of transcriptional activity at 10 to 20 uM after 24 hrs by luciferase reporter gene assay; format: cell-based; conditions: C3H 10T1/2
# Summary of the method: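 C3H10T1/2 cells transiently transfected overnight with GliLuc-BS, pRL-TK Renilla control and human Gli1 (or mouse Gli2 for Gli2 lines), 250 ng/mL each for the Gli plasmids. Cells replated in 96-well plates, then exposed to compound in BME/10% FBS for 24 h at 37 °C. Firefly/Renilla dual-luciferase ratio normalized to DMSO, triplicates. Dose–response IC50 from curve fitting.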
# Caco-2 [16] = test: Apparent permeability from apical to basolateral side of human Caco-2 cells at pH 7.4; format: ADME, cell-based; conditions: caco-2, pH 7.4; summary of the method: as §4
# Chain of Transcription factor Jun (Homo sapiens) (P05412 whole entry): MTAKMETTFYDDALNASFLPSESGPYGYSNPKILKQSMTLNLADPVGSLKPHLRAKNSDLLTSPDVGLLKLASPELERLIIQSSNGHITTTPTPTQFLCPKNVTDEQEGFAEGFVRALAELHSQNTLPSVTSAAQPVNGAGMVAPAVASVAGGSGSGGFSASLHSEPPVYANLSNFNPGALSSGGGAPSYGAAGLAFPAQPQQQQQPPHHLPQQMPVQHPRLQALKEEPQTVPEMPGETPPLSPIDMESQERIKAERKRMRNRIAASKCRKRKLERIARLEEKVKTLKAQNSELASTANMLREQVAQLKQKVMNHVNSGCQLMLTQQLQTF
structure (smiles),measurement,setting,value
CCCN(C(=O)C(C)c1cccc(C(=O)c2ccccc2)c1)c1ccc2cc[nH]c2c1 (configuration not stated),inhibition,[1],Active
same,permeability,[2],80%
same,Papp,[2],71.4 ×10⁻⁶ cm/s
same,inhibition,SJRH30 [3],Active
same,inhibition,SJRH30 [4],Active
same,inhibition,[5],inactive
same,inhibition,SJRH30 [6],Active
same,inhibition,C3H 10T1/2 [7],inactive
same,Activity,SJRH30 [8],Toxic
same,Activity,BJ,Non-toxic
same,t1/2,[9],1.8 h
same,inhibition,[10],inactive
COc1cc(OC)cc(C(=O)Nc2ccc(Cl)c(-c3nc4cc(N(C)C)ccc4[nH]3)c2)c1,pIC50,C3H 10T1/2 [11],7.00
same,inhibition,[12],inactive
CCCN(C(=O)C(C)c1cccc(C(=O)c2ccccc2)c1)c1cccc2[nH]ccc12 (configuration not stated),Activity,SJRH30 [8],Toxic
same,Activity,BJ,Non-toxic
CCCN(CCc1ccc(O)cc1)C(=O)C(C)c1cccc(C(=O)c2ccccc2)c1 (configuration not stated),Activity,SJRH30 [8],Toxic
same,Activity,BJ,Non-toxic
same,inhibition,[10],inactive
same,inhibition,[12],inactive
CC(CNC(=O)c1ccc2[nH]ccc2c1)c1cccc(C(=O)c2ccccc2)c1 (configuration not stated),permeability,[2],47%
same,Papp,[2],52.1 ×10⁻⁶ cm/s
same,inhibition,[5],inactive
same,Activity,SJRH30 [8],Toxic
same,Ratio,Caco-2 [13],0.46
same,Activity,BJ,Non-toxic
same,t1/2,[9],0.6 h
same,Papp,Caco-2 [14],2.7 ×10⁻⁶ cm/s
same,inhibition,[15],Active
same,Papp,Caco-2 [16],5.8 ×10⁻⁶ cm/s
CCCN(C(=O)C(C)c1cccc(C(=O)c2ccccc2)c1)c1ccc2[nH]ccc2c1 (configuration not stated),inhibition,[1],Active
same,inhibition,[5],inactive
same,inhibition,C3H 10T1/2 [7],inactive
same,Activity,SJRH30 [8],Toxic
same,Activity,BJ,Non-toxic
same,t1/2,[9],0.8 h
same,inhibition,[10],inactive
CC(CNC(=O)c1cc2ccccc2[nH]1)c1cccc(C(=O)c2ccccc2)c1 (configuration not stated),Activity,SJRH30 [8],Toxic
same,Activity,BJ,Non-toxic
same,inhibition,[15],Active
CC(CNC(=O)c1ccc2cc[nH]c2c1)c1cccc(C(=O)c2ccccc2)c1 (configuration not stated),Activity,SJRH30 [8],Toxic
same,Activity,BJ,Non-toxic
same,inhibition,[15],Active
CC(CNC(=O)c1cccc2cc[nH]c12)c1cccc(C(=O)c2ccccc2)c1 (configuration not stated),inhibition,[15],Active
CC(CNC(=O)Cc1ccc2[nH]ccc2c1)c1cccc(C(=O)c2ccccc2)c1 (configuration not stated),inhibition,[15],inactive
CC(C(=O)Nc1ccc2cc[nH]c2c1)c1cccc(C(=O)c2ccccc2)c1 (configuration not stated),inhibition,[1],Active
same,permeability,[2],75%
same,Papp,[2],77.8 ×10⁻⁶ cm/s
same,inhibition,[5],inactive
same,inhibition,C3H 10T1/2 [7],inactive
same,Activity,SJRH30 [8],Toxic
same,Ratio,Caco-2 [13],0.31
same,Activity,BJ,Non-toxic
same,t1/2,[9],2.8 h
same,Papp,Caco-2 [14],3.9 ×10⁻⁶ cm/s
same,Papp,Caco-2 [16],12.2 ×10⁻⁶ cm/s
CNC(=C[N+](=O)[O-])NCCSCc1ccc(CN(C)C)o1 [RANITIDINE],permeability,[2],2%
CC(CNC(=O)c1cccc2[nH]ccc12)c1cccc(C(=O)c2ccccc2)c1 (configuration not stated),inhibition,[15],Active
CC(C(=O)NCCc1ccc(O)cc1)c1cccc(C(=O)c2ccccc2)c1 (configuration not stated),permeability,[2],92%
same,Papp,[2],60.2 ×10⁻⁶ cm/s
same,Activity,SJRH30 [8],Toxic
same,Ratio,Caco-2 [13],0.45
same,Activity,BJ,Non-toxic
same,Papp,Caco-2 [14],5.8 ×10⁻⁶ cm/s
same,Papp,Caco-2 [16],13 ×10⁻⁶ cm/s
same,inhibition,[10],inactive
CC(CNC(=O)c1c[nH]c2ccccc12)c1cccc(C(=O)c2ccccc2)c1 (configuration not stated),Activity,SJRH30 [8],Toxic
same,Activity,BJ,Non-toxic
same,inhibition,[15],Active
NC(=O)N1c2ccccc2C=Cc2ccccc21 [CARBAMAZEPINE],permeability,[2],33%
CC(C(=O)Nc1ccc2[nH]ccc2c1)c1cccc(C(=O)c2ccccc2)c1 (configuration not stated),Activity,SJRH30 [8],Toxic
same,Activity,BJ,Non-toxic
